The record followed here is ChEMBL document CHEMBL1147940, “Differential receptor binding characteristics of consecutive phenylalanines in micro-opioid specific peptide ligand endomorphin-2” (Bioorg Med Chem, 2007).

For test [1], the target named is Opioid receptors; mu & delta (Rattus norvegicus) (UniProt P33533+P33535). As to the kind of experiment: Selectivity for rat mu opioid receptor over rat delta opioid. Format: protein assay. The gist of the method: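 Ratio of IC50 values from [3H]deltorphin II (delta) and [3H]DAGO (mu) displacement on rat brain membranes. Each used 0.25 nM tracer, 60 min incubation at room temperature in Tris-HCl pH 7.55 with 0.1% BSA and bacitracin, and filtration with scintillation counting.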
Opioid receptors; mu & delta (Rattus norvegicus), sequence (P33533 whole entry, looked up): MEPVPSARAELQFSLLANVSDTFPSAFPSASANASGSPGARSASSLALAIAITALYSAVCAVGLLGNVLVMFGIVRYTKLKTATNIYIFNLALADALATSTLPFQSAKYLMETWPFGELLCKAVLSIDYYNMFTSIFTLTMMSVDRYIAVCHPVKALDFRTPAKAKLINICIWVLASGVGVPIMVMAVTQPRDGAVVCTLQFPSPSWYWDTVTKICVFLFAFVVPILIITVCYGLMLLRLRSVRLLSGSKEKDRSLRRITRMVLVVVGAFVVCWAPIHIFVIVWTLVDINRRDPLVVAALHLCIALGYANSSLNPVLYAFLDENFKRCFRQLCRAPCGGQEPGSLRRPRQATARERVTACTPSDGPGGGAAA
Opioid receptors; mu & delta (Rattus norvegicus), sequence (P33535 whole entry, looked up): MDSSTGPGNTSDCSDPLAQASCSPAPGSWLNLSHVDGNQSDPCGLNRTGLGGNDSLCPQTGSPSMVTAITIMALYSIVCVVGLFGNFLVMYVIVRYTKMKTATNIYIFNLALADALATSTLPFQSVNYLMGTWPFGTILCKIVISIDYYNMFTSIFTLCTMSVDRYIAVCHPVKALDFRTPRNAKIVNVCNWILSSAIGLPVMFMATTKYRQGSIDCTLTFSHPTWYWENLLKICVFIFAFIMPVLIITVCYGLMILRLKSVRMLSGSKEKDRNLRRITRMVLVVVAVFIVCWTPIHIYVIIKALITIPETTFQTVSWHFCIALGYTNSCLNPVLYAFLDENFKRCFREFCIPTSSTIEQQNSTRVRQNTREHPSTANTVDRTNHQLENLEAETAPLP

The target in test [2] is Delta-type opioid receptor (Rattus norvegicus, UniProt P33533). The test can be described thus: Displacement of [3H]deltorphin2 from delta opioid receptor in rat brain membrane. Format: cell membranes. A general note: In a radioligand displacement assay an active substance lowers the binding of a labelled ligand.
Delta-type opioid receptor, sequence (P33533 whole entry): as the sequence (P33533 whole entry, looked up) above
The target in a further test is Mu-type opioid receptor (Rattus norvegicus, UniProt P33535). As to the kind of experiment: Displacement of [3H]DAGO from mu opioid receptor in rat brain membrane. Format: cell membranes.
Mu-type opioid receptor, sequence (P33535 whole entry): as the sequence (P33535 whole entry, looked up) above

Usually IC50 stands for the midpoint of a concentration-inhibition curve. High values mean weaker potency in that assay, low ones greater potency in that assay.

The structures appear in SMILES notation. Residues, ends and D or L forms follow the SMILES beside them. Some results are limits rather than exact numbers.

In the case of `NC(=O)[C@H](Cc1c(F)c(F)c(F)c(F)c1F)NC(=O)[C@H](Cc1ccccc1)NC(=O)[C@@H]1CCCN1C(=O)[C@@H](N)Cc1ccc(O)cc1`, the Ratio IC50 in test [1] was found to be 1000. The IC50 was determined as 8.04 µM in test [2] and 0.00274 µM at Mu-type opioid receptor.
The matching figures for `NC(=O)[C@H](Cc1ccccc1)NC(=O)[C@H](Cc1c(F)c(F)c(F)c(F)c1F)NC(=O)[C@@H]1CCCN1C(=O)[C@@H](N)Cc1ccc(O)cc1`: 1000, 11.7 µM and 0.0117 µM.
For `C[C@H](NC(=O)[C@@H]1CCCN1C(=O)[C@@H](N)Cc1ccc(O)cc1)C(=O)N[C@@H](Cc1ccccc1)C(N)=O` (H-YPAF-NH2), the half-maximal inhibitory concentration (IC50) on Mu-type opioid receptor stood at 3.81 µM.
At Mu-type opioid receptor, `C[C@H](NC(=O)[C@H](Cc1ccccc1)NC(=O)[C@@H]1CCCN1C(=O)[C@@H](N)Cc1ccc(O)cc1)C(N)=O` (H-YPFA-NH2) yielded an IC50 of 0.0854 µM.
As for `NC(=O)[C@H](Cc1c[nH]cn1)NC(=O)[C@H](Cc1ccccc1)NC(=O)[C@@H]1CCCN1C(=O)[C@@H](N)Cc1ccc(O)cc1` (H-YPFH-NH2), the results for the IC50 (in test [2]; on Mu-type opioid receptor) were over 1000 µM and 0.138 µM, respectively.
`NCCCC[C@H](NC(=O)[C@H](Cc1ccccc1)NC(=O)[C@@H]1CCCN1C(=O)[C@@H](N)Cc1ccc(O)cc1)C(N)=O` (H-YPFK-NH2): at Mu-type opioid receptor, the half-inhibitory concentration (IC50) was 0.408 µM.
Take `CC(C)C[C@H](NC(=O)[C@H](Cc1ccccc1)NC(=O)[C@@H]1CCCN1C(=O)[C@@H](N)Cc1ccc(O)cc1)C(N)=O` (H-YPFL-NH2): the IC50 in test [2] was over 1000 µM; on Mu-type opioid receptor, 0.062 µM.
The matching figures for `CC(C)[C@H](NC(=O)[C@H](Cc1ccccc1)NC(=O)[C@@H]1CCCN1C(=O)[C@@H](N)Cc1ccc(O)cc1)C(N)=O` (H-YPFV-NH2): over 1000 µM and 0.0765 µM.
The matching figures for `NC(=O)[C@H](Cc1c[nH]c2ccccc12)NC(=O)[C@H](Cc1ccccc1)NC(=O)[C@@H]1CCCN1C(=O)[C@@H](N)Cc1ccc(O)cc1` (H-YPFW-NH2): over 1000 µM and 0.0871 µM.
Consider `NC(=O)[C@H](Cc1ccc(O)cc1)NC(=O)[C@H](Cc1ccccc1)NC(=O)[C@@H]1CCCN1C(=O)[C@@H](N)Cc1ccc(O)cc1` (H-YPFY-NH2), for which the Ratio IC50 in test [1] came out at 5.2. The IC50 is 54.5 µM in test [2] and 0.0622 µM on Mu-type opioid receptor.
On to `NC(=O)[C@H](Cc1ccccc1)NC(=O)[C@H](Cc1c[nH]cn1)NC(=O)[C@@H]1CCCN1C(=O)[C@@H](N)Cc1ccc(O)cc1` (H-YPHF-NH2), for which the half-maximal inhibitory concentration (IC50) in test [2] was over 1000 µM; at Mu-type opioid receptor it was 4.49 µM.
`NCCCC[C@H](NC(=O)[C@@H]1CCCN1C(=O)[C@@H](N)Cc1ccc(O)cc1)C(=O)N[C@@H](Cc1ccccc1)C(N)=O` (H-YPKF-NH2): the concentration for half-maximal inhibition (IC50) at Mu-type opioid receptor is over 1000 µM.
Take `CC(C)C[C@H](NC(=O)[C@@H]1CCCN1C(=O)[C@@H](N)Cc1ccc(O)cc1)C(=O)N[C@@H](Cc1ccccc1)C(N)=O` (H-YPLF-NH2): the figures for the IC50 (in test [2]; at Mu-type opioid receptor) were over 1000 µM and 0.926 µM, respectively.
The matching figures for `CC(C)[C@H](NC(=O)[C@@H]1CCCN1C(=O)[C@@H](N)Cc1ccc(O)cc1)C(=O)N[C@@H](Cc1ccccc1)C(N)=O` (H-YPVF-NH2): over 1000 µM and 2.65 µM.
`NC(=O)[C@H](Cc1ccccc1)NC(=O)[C@H](Cc1ccc(O)cc1)NC(=O)[C@@H]1CCCN1C(=O)[C@@H](N)Cc1ccc(O)cc1` (H-YPYF-NH2): the Ratio IC50 in test [1] was found to be 5.2. The IC50 is 5.72 µM in test [2] and 1.1 µM at Mu-type opioid receptor.
The matching figures for `NC(=O)[C@H](CC1CCCCC1)NC(=O)[C@H](Cc1ccccc1)NC(=O)[C@@H]1CCCN1C(=O)[C@@H](N)Cc1ccc(O)cc1` (HELM PEPTIDE1{Y.P.F.[Cha].[am]}$$$$V2.0): 21.3, 11.4 µM and 0.917 µM.
`CCCC[C@H](NC(=O)[C@H](Cc1ccccc1)NC(=O)[C@@H]1CCCN1C(=O)[C@@H](N)Cc1ccc(O)cc1)C(N)=O` (HELM PEPTIDE1{Y.P.F.[Nle].[am]}$$$$V2.0): the figures for the concentration for half-maximal inhibition (IC50) (in test [2]; on Mu-type opioid receptor) were over 1000 µM and 0.0339 µM, respectively.
Take `NC(=O)[C@H](Cc1ccccc1)NC(=O)[C@H](CC1CCCCC1)NC(=O)[C@@H]1CCCN1C(=O)[C@@H](N)Cc1ccc(O)cc1` (HELM PEPTIDE1{Y.P.[Cha].F.[am]}$$$$V2.0): the Ratio IC50 in test [1] was 21.3. Moreover, the half-inhibitory concentration (IC50) in test [2] came out at 3.15 µM; at Mu-type opioid receptor it was 0.148 µM.
`CCCC[C@H](NC(=O)[C@@H]1CCCN1C(=O)[C@@H](N)Cc1ccc(O)cc1)C(=O)N[C@@H](Cc1ccccc1)C(N)=O` (HELM PEPTIDE1{Y.P.[Nle].F.[am]}$$$$V2.0): in test [1], the Ratio IC50 came to 66.1. For the same molecule, the IC50 in test [2] was 15.2 µM; on Mu-type opioid receptor, 0.23 µM.
`C[C@@H](NC(=O)[C@@H](N)Cc1ccc(O)cc1)C(=O)NCC(=O)N(C)[C@@H](Cc1ccccc1)C(=O)NCCO` [DAMGO] showed an IC50 in test [2] of 0.727 µM.
